How the values were obtained:
Plasmodium berghei [1] = assay: Antimalarial activity against Plasmodium berghei infected in Swiss Webster mouse assessed as mouse survival rate at 1 mg/kg administered once daily via oral gavage for 4 consecutive days beginning 1 hr after infection measured on day 4 post infection relative to control; format: functional
Procedure, shortened: (§1)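 Mice given an intraperitoneal injection of P. berghei-infected erythrocytes taken from a previously infected animal. Oral dosing once daily for 4 consecutive days, starting 1 h after infection. Vehicle: polyethylene glycol 300/propylene glycol/water (weight ratio 55/25/20). Percent survival recorded daily from day 4 to day 20. Chloroquine 30 mg/kg and vehicle-only groups served as controls.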

Plasmodium berghei [2] = assay: Antimalarial activity against Plasmodium berghei infected in Swiss Webster mouse assessed as mouse survival rate at 1 mg/kg administered once daily via oral gavage for 4 consecutive days beginning 1 hr after infection measured on day 5 post infection relative to control; format: functional; procedure, shortened: as §1
[3] = Terminal half life in Beagle dog at 5 mg/kg, po via gavage by HPLC/MS analysis; format: ADME, organism-based, Canis lupus familiaris; settings: in vivo, read-out: beta t1/2 (converted)
Procedure, shortened: (§2)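 Female CD-1 mice, male SD rats or beagle dogs given 5 mg/kg by iv injection or oral gavage. Formulation was PEG300/propylene glycol/water 55/25/20, pH 6. Blood samples analysed by HPLC–MS/MS; parameters include AUC0-inf extrapolated to infinity and terminal half-life.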

[4] = Oral bioavailability in Sprague-Dawley rat at 5 mg/kg by HPLC/MS analysis; format: ADME, organism-based; settings: in vivo; procedure, shortened: as §2
[5] = Clearance in Sprague-Dawley rat at 5 mg/kg, iv by HPLC/MS analysis; format: ADME, organism-based; settings: in vivo
Procedure, shortened: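 Female CD-1 mice, male SD rats and beagle dogs received 5 mg/kg either iv or by oral gavage. Vehicle was PEG 300/propylene glycol/water (55/25/20, pH 6). Blood was sampled and drug measured by HPLC-MS/MS.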

[6] = Terminal half life in Beagle dog at 5 mg/kg, iv by HPLC/MS analysis; format: ADME, organism-based, Canis lupus familiaris; settings: in vivo, read-out: beta t1/2 (converted); procedure, shortened: as §2
Plasmodium falciparum [7] = assay: Antimalarial activity against Plasmodium falciparum HB3 infected in human erythrocytes assessed as reduction in [3H]-hypoxanthine incorporation preincubated for 24 hrs followed by [3H]-hypoxanthine addition measured after 24 hrs by scintillation counting method; format: functional, cell-based
Plasmodium falciparum [8] = assay: Antimalarial activity against Plasmodium falciparum D6 infected in human erythrocytes assessed as reduction in [3H]-hypoxanthine incorporation preincubated for 24 hrs followed by [3H]-hypoxanthine addition measured after 24 hrs by scintillation counting method; format: functional, cell-based
Plasmodium falciparum [9] = assay: Antimalarial activity against Plasmodium falciparum FCB infected in human erythrocytes assessed as reduction in [3H]-hypoxanthine incorporation preincubated for 24 hrs followed by [3H]-hypoxanthine addition measured after 24 hrs by scintillation counting method; format: functional, cell-based
Plasmodium falciparum [10] = assay: Antimalarial activity against intraerythrocytic stage of Plasmodium falciparum assessed as time required to clear 99.9% of initial parasite population at 10 times IC50 preincubated for 24 hrs followed by [3H]-hypoxanthine addition measured after 24 hrs by scintillation counting method; format: functional
Procedure, shortened: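 In vitro P. falciparum parasite reduction ratio assay run at 10×, 30× and 100× IC50. Derived parameters: lag phase (time to maximal killing), PRR (parasites killed per life cycle) and PCT99.9% (time to clear 99.9% of the initial parasite population).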

Salmonella typhimurium [11] = assay: Genotoxicity in Salmonella typhimurium TA98 assessed as number of revertants per plate at 5000 ug/plate in absence of rat liver S9 fraction by Ames test (reference value: 14 +/- 6); format: toxicity; settings: salmonella enterica subsp. enterica serovar typhimurium
Salmonella typhimurium [12] = assay: Genotoxicity in Salmonella typhimurium TA98 assessed as number of revertants per plate at 50 ug/plate in presence of rat liver S9 fraction by Ames test (reference value: 19 +/- 8); format: toxicity; settings: salmonella enterica subsp. enterica serovar typhimurium
Salmonella typhimurium [13] = assay: Genotoxicity in Salmonella typhimurium TA98 assessed as number of revertants per plate at 1500 ug/plate in presence of rat liver S9 fraction by Ames test (reference value: 19 +/- 8); format: toxicity; settings: salmonella enterica subsp. enterica serovar typhimurium
Salmonella typhimurium [14] = assay: Genotoxicity in Salmonella typhimurium TA98 assessed as number of revertants per plate at 5000 ug/plate in presence of rat liver S9 fraction by Ames test (reference value: 19 +/- 8); format: toxicity; settings: salmonella enterica subsp. enterica serovar typhimurium
Salmonella typhimurium [15] = assay: Genotoxicity in Salmonella typhimurium TA100 assessed as number of revertants per plate at 500 ug/plate in presence of rat liver S9 fraction by Ames test (reference value: 141 +/- 1); format: toxicity; settings: salmonella enterica subsp. enterica serovar typhimurium
Salmonella typhimurium [16] = assay: Genotoxicity in Salmonella typhimurium TA100 assessed as number of revertants per plate at 1500 ug/plate in presence of rat liver S9 fraction by Ames test (reference value: 141 +/- 1); format: toxicity; settings: salmonella enterica subsp. enterica serovar typhimurium
Salmonella typhimurium [17] = assay: Genotoxicity in Salmonella typhimurium TA1535 assessed as number of revertants per plate at 1.5 ug/plate in absence of rat liver S9 fraction by Ames test (reference value: 10 +/- 3); format: toxicity; settings: salmonella enterica subsp. enterica serovar typhimurium
Salmonella typhimurium [18] = assay: Genotoxicity in Salmonella typhimurium TA1535 assessed as number of revertants per plate at 500 ug/plate in absence of rat liver S9 fraction by Ames test (reference value: 10 +/- 3); format: toxicity; settings: salmonella enterica subsp. enterica serovar typhimurium
Salmonella typhimurium [19] = assay: Genotoxicity in Salmonella typhimurium TA1535 assessed as number of revertants per plate at 1500 ug/plate in absence of rat liver S9 fraction by Ames test (reference value: 10 +/- 3); format: toxicity; settings: salmonella enterica subsp. enterica serovar typhimurium
Salmonella typhimurium [20] = assay: Genotoxicity in Salmonella typhimurium TA1535 assessed as number of revertants per plate at 15 ug/plate in presence of rat liver S9 fraction by Ames test (reference value: 10); format: toxicity; settings: salmonella enterica subsp. enterica serovar typhimurium
Salmonella typhimurium [21] = assay: Genotoxicity in Salmonella typhimurium TA1535 assessed as number of revertants per plate at 150 ug/plate in presence of rat liver S9 fraction by Ames test (reference value: 10); format: toxicity; settings: salmonella enterica subsp. enterica serovar typhimurium
Escherichia coli = assay: Genotoxicity in Escherichia coli WP2uvrA assessed as number of revertants per plate at 1.5 ug/plate in absence of rat liver S9 fraction by Ames test (reference value: 45 +/- 9); format: toxicity
Lymphocyte [22] = assay: Genotoxicity in human lymphocytes assessed as replication index at 160 ug/mL after 3 hrs in presence of rat liver S9 fraction by micronucleus assay relative to control; format: toxicity, cell-based; settings: s9, 3 h
Procedure, shortened: (§3)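 Human lymphocytes exposed for 3 h with or without rat liver S9, or 28 h without S9, with 1% DMSO as vehicle control. Replication index = (binucleated + 2 × multinucleated cells)/total cells. Cytotoxicity (%) = 100 − (RI treated/RI vehicle) × 100.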

Lymphocyte [23] = assay: Genotoxicity in human lymphocytes assessed as replication index at 355.15 ug/mL after 3 hrs in absence of rat liver S9 fraction by micronucleus assay relative to control; format: toxicity, cell-based; procedure, shortened: as §3
Rattus norvegicus = assay: Genotoxicity in rat assessed as change in polychromatic erythrocytes in bone marrow at 500 mg/kg administered via oral gavage measured after 24 hrs post dose by micronucleus assay relative to control; format: toxicity, organism-based; settings: in vivo
Plasmodium berghei [24] = assay: Antimalarial activity against Plasmodium berghei infected in Swiss Webster mouse assessed as mouse survival rate at 11 mg/kg administered once daily via oral gavage for 4 consecutive days beginning 1 hr after infection measured on day 10 post infection relative to control; format: functional; procedure, shortened: as §1
Plasmodium berghei [25] = assay: Antimalarial activity against Plasmodium berghei infected in Swiss Webster mouse assessed as mouse survival rate at 11 mg/kg administered once daily via oral gavage for 4 consecutive days beginning 1 hr after infection measured on day 13 post infection relative to control; format: functional; procedure, shortened: as §1
Plasmodium berghei [26] = assay: Antimalarial activity against Plasmodium berghei infected in Swiss Webster mouse assessed as mouse survival rate at 100 mg/kg administered once daily via oral gavage for 4 consecutive days beginning 1 hr after infection measured on day 18 post infection relative to control; format: functional; procedure, shortened: as §1

What does the source list for `Cc1c(Oc2cnc(C(=O)NC(C)CO)cn2)ccc2c1B(O)OC2` (stereo not drawn)?
survival at 1 mg/kg (Plasmodium berghei [1]): 100%; survival at 1 mg/kg (Plasmodium berghei [2]): 20%

For `Cc1c(Oc2cnc(C(=O)N3CC(C)(O)C3)cn2)ccc2c1B(O)OC2`, which half-life [3] is on record?
Its half-life is 9.5 h.

And the bioavailability [4]?
The bioavailability was 96%.

What about the clearance [5] of the same compound?
The clearance was 3.88 mL/min/kg.

What about the half-life [6] of the same compound?
Its half-life is 6.9 h.

And the IC50 (Plasmodium falciparum [7])?
Its IC50 is 80 nM.

And the IC50 (Plasmodium falciparum [8])?
Its IC50 is 62 nM.

And the IC50 (Plasmodium falciparum [9])?
The IC50 was 66 nM.

What about the T99.9% (Plasmodium falciparum [10]) of the same compound?
Its T99.9% is 36 h.

And the Activity (Salmonella typhimurium [11])?
The Activity was 9.

And the Activity (Salmonella typhimurium [12])?
The Activity was 17.

And the Activity (Salmonella typhimurium [13])?
Its Activity is 15.

And the Activity (Salmonella typhimurium [14])?
Its Activity is 18.

What about the Activity (Salmonella typhimurium [15]) of the same compound?
Its Activity is 132.

And the Activity (Salmonella typhimurium [16])?
The Activity was 144.

What about the Activity (Salmonella typhimurium [17]) of the same compound?
Its Activity is 12.

What about the Activity (Salmonella typhimurium [18]) of the same compound?
The Activity was 5.

And the Activity (Salmonella typhimurium [19])?
The Activity was 7.

What about the Activity (Salmonella typhimurium [20]) of the same compound?
The Activity was 12.

And the Activity (Salmonella typhimurium [21])?
Its Activity is 15.

And the Activity (Escherichia coli)?
The Activity was 40.

What about the Activity (Lymphocyte [22]) of the same compound?
Its Activity is 8%.

What about the Activity (Lymphocyte [23]) of the same compound?
The Activity was 7%.

What about the Activity (Rattus norvegicus) of the same compound?
Its Activity is -4%.

Which results are given for `Cc1c(Oc2cnc(C(=O)N3CC(O)(C(C)C)C3)cn2)ccc2c1B(O)OC2`?
survival at 11 mg/kg (Plasmodium berghei [24]): 20%; survival at 11 mg/kg (Plasmodium berghei [25]): 20%; survival at 100 mg/kg (Plasmodium berghei [26]): 80%

From ChEMBL document CHEMBL4038305, “Benzoxaborole Antimalarial Agents. Part 5. Lead Optimization of Novel Amide Pyrazinyloxy Benzoxaboroles and Identification of a Preclinical Candidate” (J Med Chem, 2017)
